Measurements pooled from the literature.
Protocols differ between the studies behind these lines.
Organism: Staphylococcus aureus
Read-out: microbial growth

SMILES	assay	test system	setting	inhibition zone
CC1(C)S[C@@H]2[C@H](NC(=O)[C@H](N)c3ccc(O)cc3)C(=O)N2[C@H]1C(=O)O	disc diffusion	ATCC29213	250 µg/mL	9.37 mm
CC(=O)C1=C(C)N2NC(C)(c3ccccc3O)N(C(Cc3c[nH]c4ccccc34)C(=O)O)C2=NC1c1ccc(Cl)cc1 (stereo not shown)		ATCC25923	15 µg/mL, 24 h	33 mm
COc1cc(C=CC(=O)CC(c2ccc([N+](=O)[O-])cc2)n2ccnc2)ccc1O (stereo not shown)	disc diffusion	ATCC29213	250 µg/mL	6 mm
CCOC(=O)C1=C(C)N2NC(c3ccccc3O)N(C(Cc3c[nH]c4ccccc34)C(=O)O)C2=NC1c1ccc(Cl)cc1 (stereo not shown)		ATCC25923	15 µg/mL, 24 h	33 mm
Cc1ccc2nc(-n3nc(C(C)C)c4c3-c3ccccc3C4=O)sc2c1	well diffusion	NCIM5021	500 µg/mL	13 mm
COc1cc(C=Cc2cc(-c3ccc(N(C)C)cc3)nc(O)n2)ccc1O	disc diffusion	ATCC29213	250 µg/mL	6 mm
N#Cc1c(-c2ccc(Cl)cc2)nc2n(c1=O)NC(c1ccccc1O)N2C(Cc1c[nH]c2ccccc12)C(=O)O (stereo not shown)		ATCC25923	10 µg/mL, 24 h	18 mm
CC(C)c1nn(-c2nc3ccccc3s2)c2c1C(=O)c1ccccc1-2	well diffusion	NCIM5021	125 µg/mL	10 mm
CC[C@H]1OC(=O)[C@H](C)[C@@H](O[C@H]2C[C@@](C)(OC)[C@@H](O)[C@H](C)O2)[C@H](C)[C@@H](O[C@@H]2O[C@H](C)C[C@H](N(C)C)[C@H]2O)[C@](C)(O)C[C@@H](C)/C(=N\OCOCCOC)[C@H](C)[C@@H](O)[C@]1(C)O	disc diffusion	ATCC6538	20000 µg/mL, 24 h	20 mm
COc1ccc2nc(-n3nc(C)c4c3-c3ccccc3C4=O)sc2c1	well diffusion	NCIM5021	125 µg/mL	11 mm
COc1cc(C=CC(=O)CC(c2ccc(N(C)C)cc2)n2ccnc2)ccc1O (stereo not shown)	disc diffusion	ATCC29213	250 µg/mL	9 mm
CC(C(=O)O)N1C2=NC(c3ccc(Cl)cc3)C3=C(OC(C)(C)OC3=O)N2NC1(C)c1ccccc1O (stereo not shown)		ATCC25923	15 µg/mL, 24 h	24 mm
Cc1cc(N)c2ccccc2[n+]1CCCCCCCCCC[n+]1c(C)cc(N)c2ccccc21	disc diffusion		50 µg/disc	9 mm
CC(C)c1nn(-c2nc3ccc(Br)cc3s2)c2c1C(=O)c1ccccc1-2	well diffusion	NCIM5021	250 µg/mL	11 mm
CC(=O)C1=C(C)N2NC(C)(c3ccccc3O)N(C(C)C(=O)O)C2=NC1c1ccc(Cl)cc1 (stereo not shown)		ATCC25923	15 µg/mL, 24 h	17 mm
Cc1nn(-c2nc3ccccc3s2)c2c1C(=O)c1ccccc1-2	well diffusion	NCIM5021	1000 µg/mL	11 mm
CC(=O)C1=C(C)N2NC(c3ccccc3O)N(C(Cc3c[nH]c4ccccc34)C(=O)O)C2=NC1c1ccc(Cl)cc1 (stereo not shown)		ATCC25923	10 µg/mL, 24 h	19 mm
Cc1ccc2nc(-n3nc(C)c4c3-c3ccccc3C4=O)sc2c1	well diffusion	NCIM5021	250 µg/mL	11 mm
CN[C@H](CC(C)C)C(=O)N[C@H]1C(=O)N[C@@H](CC(N)=O)C(=O)N[C@H]2C(=O)N[C@H]3C(=O)N[C@H](C(=O)N[C@H](C(=O)O)c4cc(O)cc(O)c4-c4cc3ccc4O)[C@H](O)c3ccc(c(Cl)c3)Oc3cc2cc(c3O[C@@H]2O[C@H](CO)[C@@H](O)[C@H](O)[C@H]2O[C@H]2C[C@](C)(N)[C@H](O)[C@H](C)O2)Oc2ccc(cc2Cl)[C@H]1O	disc diffusion	ATCC29213	31.2 µg/disc, 24 h	18 mm
